According to ChEMBL document CHEMBL1799920, “Total synthesis and pharmacological characterization of solomonsterol A, a potent marine pregnane-X-receptor agonist endowed with anti-inflammatory activity” (J Med Chem, 2011):
The source made the active and inactive calls.

Columns and labels:
Settings in all cases: C57Bl/6
Mus musculus [1] = test: Antiinflammatory activity against trinitrobenzenesulfonic acid-induced colitis in human PXR expressing transgenic C57/BL6 mouse assessed as decrease in occurrence of diarrhea at 10 mg/kg, ip qd administered 3 days before TNBS challenge measured after 7 days; assay type: functional, organism-based; set-up: dose 10 mg/kg
In short: (§1)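 Male hPXR mice (human PXR on mouse PXR-null background). Fasted 16 h and lightly anaesthetised with ketamine/xylazine, then given TNBS 0.5 mg/mouse in 50% ethanol intrarectally in 150 μL. Drug was dissolved in DMSO, diluted in 1% methylcellulose and given i.p. once daily for 3 days before TNBS. Vehicle controls received methylcellulose. Mice were sacrificed 4 days after TNBS; n = 6–7 per group.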

Mus musculus [2] = test: Antiinflammatory activity against trinitrobenzenesulfonic acid-induced colitis in human PXR expressing transgenic C57/BL6 mouse assessed as decrease in presence of indurations in colon at 10 mg/kg, ip qd administered 3 days before TNBS challenge measured after 7 days; assay type: functional, organism-based; set-up: dose 10 mg/kg; in short: as §1
Mus musculus [3] = test: Antiinflammatory activity against trinitrobenzenesulfonic acid-induced colitis in human PXR expressing transgenic C57/BL6 mouse assessed as decrease in edema of colon at 10 mg/kg, ip qd administered 3 days before TNBS challenge measured after 7 days; assay type: functional, organism-based; set-up: dose 10 mg/kg; in short: as §1
Mus musculus [4] = test: Antiinflammatory activity against trinitrobenzenesulfonic acid-induced colitis in human PXR expressing transgenic C57/BL6 mouse assessed as decrease in microscopic colon damage at 10 mg/kg, ip qd administered 3 days before TNBS challenge measured after 7 days; assay type: functional, organism-based; set-up: dose 10 mg/kg; in short: as §1
Mus musculus [5] = test: Antiinflammatory activity against trinitrobenzenesulfonic acid-induced colitis in human PXR expressing transgenic C57/BL6 mouse assessed as decrease in cellular infiltrate in colon at 10 mg/kg, ip qd administered 3 days before TNBS challenge measured after 7 days; assay type: functional, organism-based; set-up: dose 10 mg/kg; in short: as §1
Mus musculus [6] = test: Antiinflammatory activity against trinitrobenzenesulfonic acid-induced colitis in human PXR expressing transgenic C57/BL6 mouse assessed as decrease in appearance of submucosal edema in colon at 10 mg/kg, ip qd administered 3 days before TNBS challenge measured after 7 days by haematoxylin/eosin staining; assay type: functional, organism-based; set-up: dose 10 mg/kg; in short: as §1
Mus musculus [7] = test: Antiinflammatory activity against trinitrobenzenesulfonic acid-induced colitis in human PXR expressing transgenic C57/BL6 mouse assessed as decrease in colonic myeloperoxidase activity at 10 mg/kg, ip qd after 5 days using trimethylbenzidine as substrate by spectrophotometry; assay type: functional, organism-based; set-up: dose 10 mg/kg; in short: as §1
Mus musculus [8] = test: Antiinflammatory activity against trinitrobenzenesulfonic acid-induced colitis in human PXR expressing transgenic C57/BL6 mouse assessed as decrease in IL-12p70 protein level in colon at 10 mg/kg, ip qd after 5 days; assay type: functional, organism-based; set-up: dose 10 mg/kg
Mus musculus [9] = test: Antiinflammatory activity against trinitrobenzenesulfonic acid-induced colitis in human PXR expressing transgenic C57/BL6 mouse assessed as induction of CYP3A11 mRNA expression in colon at 10 mg/kg, ip qd after 5 days by quantitative RT-PCR; assay type: functional, organism-based; set-up: dose 10 mg/kg; in short: as §1
Mus musculus [10] = test: Antiinflammatory activity against trinitrobenzenesulfonic acid-induced colitis in human PXR expressing transgenic C57/BL6 mouse assessed as decrease in goblet cells in colon at 10 mg/kg, ip administered on day 1 after TNBS challenge measured after 5 days by microscopically; assay type: functional, organism-based; set-up: dose 10 mg/kg
In short: (§2)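 Therapeutic protocol in male hPXR mice. Colitis was induced with intrarectal TNBS 0.5 mg/mouse in 50% ethanol after a 16 h fast and light ketamine/xylazine anaesthesia. Drug at 10 mg/kg was given once daily from day 1 after TNBS. Mice were sacrificed 5 days after TNBS; n = 4–6 per group.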

Mus musculus [11] = test: Antiinflammatory activity against trinitrobenzenesulfonic acid-induced colitis in human PXR expressing transgenic C57/BL6 mouse assessed as decrease in colonic myeloperoxidase level at 10 mg/kg, ip administered on day 1 after TNBS challenge measured after 5 days; assay type: functional, organism-based; set-up: dose 10 mg/kg; in short: as §2
Mus musculus [12] = test: Antiinflammatory activity against trinitrobenzenesulfonic acid-induced colitis in human PXR expressing transgenic C57/BL6 mouse assessed as decrease in vascular density in colon at 10 mg/kg, ip administered on day 1 after TNBS challenge measured after 5 days by microscopically
Mus musculus [13] = test: Antiinflammatory activity against trinitrobenzenesulfonic acid-induced colitis in human PXR expressing transgenic C57/BL6 mouse assessed as decrease in occurrence of diarrhea at 10 mg/kg, po qd administered 3 days before TNBS challenge measured after 7 days; assay type: functional, organism-based; set-up: dose 10 mg/kg
In short: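 Clinical read-outs in hPXR mice with TNBS colitis (0.5 mg/mouse intrarectally in 50% ethanol after a 16 h fast). Oral dosing at 10 mg/kg once daily (DMSO diluted in 1% methylcellulose) started 3 days before TNBS. Diarrhea was scored and body weight recorded, weight expressed as delta percentage versus the day before TNBS; sacrifice was 4 days after TNBS. n = 6–7.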

Mus musculus [14] = test: Antiinflammatory activity against trinitrobenzenesulfonic acid-induced colitis in human PXR expressing transgenic C57/BL6 mouse assessed as decrease in presence of indurations in colon at 10 mg/kg, po qd administered 3 days before TNBS challenge measured after 7 days; assay type: functional, organism-based; set-up: dose 10 mg/kg
In short: (§3)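 hPXR male mice were fasted 16 h and given TNBS intrarectally (0.5 mg/mouse in 50% ethanol). Oral 10 mg/kg once daily (DMSO stock diluted in 1% methylcellulose) began 3 days before TNBS; vehicle controls received 1% methylcellulose. Four days after TNBS, colon macroscopic appearance was graded blind for induration, edema, thickness and mucosal hemorrhage. n = 6–7.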

Mus musculus [15] = test: Antiinflammatory activity against trinitrobenzenesulfonic acid-induced colitis in human PXR expressing transgenic C57/BL6 mouse assessed as decrease in thickness of colon at 10 mg/kg, po qd administered 3 days before TNBS challenge measured after 7 days; assay type: functional, organism-based; set-up: dose 10 mg/kg; in short: as §3
Mus musculus [16] = test: Antiinflammatory activity against trinitrobenzenesulfonic acid-induced colitis in human PXR expressing transgenic C57/BL6 mouse assessed as decrease in evidence of mucosal hemorrhage damage at 10 mg/kg, po qd administered 3 days before TNBS challenge measured after 7 days; assay type: functional, organism-based; set-up: dose 10 mg/kg; in short: as §3
Mus musculus [17] = test: Antiinflammatory activity against trinitrobenzenesulfonic acid-induced colitis in human PXR expressing transgenic C57/BL6 mouse assessed as decrease in appearance of epithelial erosions in colon at 10 mg/kg, po qd administered 3 days before TNBS challenge measured after 7 days by haematoxylin/eosin staining; assay type: functional, organism-based; set-up: dose 10 mg/kg
In short: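 TNBS colitis in male hPXR mice (human PXR on mouse PXR-null background). After a 16 h fast and light ketamine/xylazine i.p. anesthesia, mice received TNBS 0.5 mg/mouse in 50% ethanol intrarectally by catheter. Dosing was 10 mg/kg orally once daily, dissolved in DMSO and diluted in 1% methylcellulose, starting 3 days before TNBS. Colons were taken 4 days after TNBS and stained with H&E. n = 6–7.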

Mus musculus [18] = test: Antiinflammatory activity against trinitrobenzenesulfonic acid-induced colitis in human PXR expressing transgenic C57/BL6 mouse assessed as decrease in INF-gamma protein level in colon at 10 mg/kg, po qd after 5 days; assay type: functional, organism-based; set-up: dose 10 mg/kg
Mus musculus [19] = test: Antiinflammatory activity against trinitrobenzenesulfonic acid-induced colitis in human PXR expressing transgenic C57/BL6 mouse assessed as decrease in IL-12p70 protein level in colon at 10 mg/kg, po qd after 5 days; assay type: functional, organism-based; set-up: dose 10 mg/kg
Mus musculus [20] = test: Antiinflammatory activity against trinitrobenzenesulfonic acid-induced colitis in human PXR expressing transgenic C57/BL6 mouse assessed as increase in TGF-beta1 protein level in colon at 10 mg/kg, po qd after 5 days

Measured: Activity

C[C@H](CCCOS(=O)(=O)O)[C@H]1CC[C@H]2[C@@H]3CC[C@H]4C[C@H](OS(=O)(=O)O)[C@@H](OS(=O)(=O)O)C[C@]4(C)[C@H]3CC[C@]12C [SOLOMONSTEROL A]
active: Mus musculus [1] | Mus musculus [2] | Mus musculus [3] | Mus musculus [4] | Mus musculus [5] | Mus musculus [6] | Mus musculus [7] | Mus musculus [8] | Mus musculus [9] | Mus musculus [10] | Mus musculus [11] | Mus musculus [12]

CO[C@H]1/C=C/O[C@@]2(C)Oc3c(C)c(O)c4c(O)c(c5c(nc6cc(C)ccn65)c4c3C2=O)NC(=O)/C(C)=C\C=C\[C@H](C)[C@H](O)[C@@H](C)[C@@H](O)[C@@H](C)[C@H](OC(C)=O)[C@@H]1C [RIFAXIMIN]
active: Mus musculus [13] | Mus musculus [14] | Mus musculus [15] | Mus musculus [16] | Mus musculus [17] | Mus musculus [18] | Mus musculus [19] | Mus musculus [20]
